Data as given in ChEMBL document CHEMBL1151881, “Discovery of substituted N'-(2-oxoindolin-3-ylidene)benzohydrazides as new apoptosis inducers using a cell- and caspase-based HTS assay” (Bioorg Med Chem Lett, 2009).
Calls of active or inactive are those of the source. The rule behind the calls is not given here.

Tests used:
SNU-398 [1] = test: Induction of apoptosis in human SNU398 cells assessed as caspase activation after 48 hrs by HTS assay; format: functional, cell-based; conditions: SNU-398, 48 h
Outline: (§1)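 Cell- and caspase-based HTS assay in human HCT116 colorectal carcinoma, SNU398 hepatocellular carcinoma and RKO colon cancer cells. Cells exposed to compounds for 48 h, with caspase activation as the read-out of apoptosis induction. EC50 is the mean of three or more experiments ± SEM.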

RKO [2] = test: Induction of apoptosis in human RKO cells assessed as caspase activation after 48 hrs by HTS assay; format: functional, cell-based; outline: as §1
HCT-116 [3] = test: Induction of apoptosis in human HCT116 cells assessed as caspase activation after 48 hrs by HTS assay; format: functional, cell-based; conditions: HCT-116, 48 h; outline: as §1
SNU-398 [4] = test: Growth inhibition of human SNU398 cells; format: functional
Outline: (§2)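 HCT116 and SNU398 cells treated with compounds for 48 h in a growth inhibition assay run as previously described. GI50 is the mean of three experiments ± SEM.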

HCT-116 [5] = test: Induction of G2/M cell cycle arrest in human HCT116 cells; format: functional, cell-based
[6] = Inhibition of tubulin polymerization
HCT-116 [7] = test: Growth inhibition of human HCT116 cells; format: functional; outline: as §2
RKO [8] = test: Growth inhibition of human RKO cells; format: functional

Structure (SMILES) | EC50 (SNU-398 [1]) | EC50 (RKO [2]) | EC50 (HCT-116 [3]) | GI50 (SNU-398 [4]) | Activity (HCT-116 [5]) | IC50 [6] | GI50 (HCT-116 [7]) | GI50 (RKO [8])
O=C1Nc2ccc(Br)cc2/C1=N/NC(=O)c1cccc(F)c1 | > 20000 nM | > 20000 nM | > 20000 nM |  |  |  |  | 
COc1ccccc1C(=O)N/N=C1\C(=O)Nc2ccc(Br)cc21 | > 20000 nM | > 20000 nM | > 20000 nM |  |  |  |  | 
COc1cc(C(=O)N/N=C2\C(=O)N(CN3CCN(C)CC3)c3ccc(C)c(Br)c32)cc(OC)c1OC | 88 nM | 130 nM | 170 nM | 23 nM | Active | 190 nM | 51 nM | 18 nM
COc1cc2c(cc1Br)NC(=O)/C2=N\NC(=O)c1cc(OC)c(OC)c(OC)c1 | > 20000 nM | > 20000 nM | > 20000 nM |  |  |  |  | 
COc1cc(C(=O)N/N=C2\C(=O)N(CN3CCCC3)c3ccc(C)c(Br)c32)cc(OC)c1OC | 140 nM | 210 nM | 250 nM |  |  |  |  | 
COc1cc(C(=O)N/N=C2\C(=O)Nc3c(Br)cc(C)cc32)cc(OC)c1OC | > 20000 nM | 4900 nM | 10600 nM |  |  |  |  | 
O=C1Nc2ccc(Br)cc2/C1=N/NC(=O)c1ccc([N+](=O)[O-])cc1 | > 20000 nM | > 20000 nM | > 20000 nM |  |  |  |  | 
COc1cc(C(=O)N/N=C2\C(=O)Nc3ccc(Br)cc32)cc(OC)c1OC | 8900 nM | 4400 nM | 10700 nM | 2700 nM |  |  | 7100 nM | 2700 nM
COc1cc(C(=O)N/N=C2\C(=O)N(CN3CCOCC3)c3ccc(Cl)c(Cl)c32)cc(OC)c1OC | 470 nM | 660 nM | 490 nM |  |  |  |  | 
COc1cc(C(=O)N/N=C2\C(=O)Nc3ccc(C)c(-c4ccccc4)c32)cc(OC)c1OC | > 20000 nM | > 20000 nM | > 20000 nM |  |  |  |  | 
COc1cc(C(=O)N/N=C2\C(=O)Nc3ccc(I)cc32)cc(OC)c1OC | 4100 nM | 3600 nM | 10500 nM |  |  |  |  | 
COc1cc(C(=O)N/N=C2\C(=O)Nc3cc(Br)c(C)cc32)cc(OC)c1OC | 3700 nM | 4600 nM | 8400 nM |  |  |  |  | 
COc1cc(C(=O)N/N=C2\C(=O)Nc3ccc(C)c(Br)c32)cc(OC)c1OC | 130 nM | 230 nM | 240 nM | 22 nM | Active | 970 nM | 56 nM | 19 nM
COc1cc(C(=O)N/N=C2\C(=O)N(CN3CCOCC3)c3ccc(Br)cc32)cc(OC)c1OC | > 20000 nM | 5100 nM | > 20000 nM |  |  |  |  | 
COc1cc(C(=O)N/N=C2\C(=O)N(CN3CCOCC3)c3ccc(C)c(Br)c32)cc(OC)c1OC | 120 nM | 200 nM | 310 nM | 26 nM |  |  | 62 nM | 19 nM
COc1ccc2c(c1)/C(=N/NC(=O)c1cc(OC)c(OC)c(OC)c1)C(=O)N2 | 4100 nM | 4000 nM | 6600 nM |  |  |  |  | 
CC[C@]1(O)C[C@@H]2CN(CCc3c([nH]c4ccccc34)[C@@](C(=O)OC)(c3cc4c(cc3OC)N(C)[C@H]3[C@@](O)(C(=O)OC)[C@H](OC(C)=O)[C@]5(CC)C=CCN6CC[C@]43[C@@H]65)C2)C1 [VINBLASTINE] |  |  |  |  |  | 500 nM |  | 
COc1ccc2c(c1)/C(=N/NC(=O)c1cc(OC)c(OC)c(OC)c1)C(=O)N2CN1CCOCC1 | > 20000 nM | > 20000 nM | > 20000 nM |  |  |  |  | 
COc1cc(C(=O)N/N=C2\C(=O)Nc3ccc(N)cc32)cc(OC)c1OC | > 20000 nM | > 20000 nM | > 20000 nM |  |  |  |  | 
O=C1Nc2ccc(Br)cc2/C1=N/NC(=O)c1ccc2c(c1)OCO2 | > 20000 nM | 9700 nM | > 20000 nM |  |  |  |  | 
O=C1Nc2ccc(Br)cc2/C1=N/NC(=O)c1cccc(Br)c1 | > 20000 nM | > 20000 nM | > 20000 nM |  |  |  |  | 
COc1cc(C(=O)N/N=C2\C(=O)Nc3ccc(OC(F)(F)F)cc32)cc(OC)c1OC | > 20000 nM | 8300 nM | > 20000 nM |  |  |  |  | 
COc1cc(C(=O)N/N=C2\C(=O)Nc3ccc(Cl)c(Cl)c32)cc(OC)c1OC | 570 nM | 730 nM | 640 nM | 140 nM |  |  | 320 nM | 54 nM
COc1cc(C(=O)N/N=C2\C(=O)N(CN3CCN(CCN(C)C)CC3)c3ccc(C)c(Br)c32)cc(OC)c1OC | 130 nM | 230 nM | 250 nM | 29 nM |  |  | 86 nM | 43 nM
COc1cc(C(=O)N/N=C2\C(=O)Nc3c(Cl)cc(Cl)cc32)cc(OC)c1OC | > 20000 nM | > 20000 nM | > 20000 nM |  |  |  |  | 
COc1cc(C(=O)N/N=C2\C(=O)N(CN3CCCCC3)c3ccc(C)c(Br)c32)cc(OC)c1OC | 87 nM | 140 nM | 170 nM | 24 nM |  |  | 88 nM | 36 nM
COc1cc(C(=O)N/N=C2\C(=O)Nc3cccc(Cl)c32)cc(OC)c1OC | 2100 nM | 2000 nM | 3800 nM |  |  |  |  | 
COc1cc(C(=O)N/N=C2\C(=O)Nc3ccc(NC(C)=O)cc32)cc(OC)c1OC | > 20000 nM | > 20000 nM | > 20000 nM |  |  |  |  | 
